Assay results as given in ChEMBL document CHEMBL4028848, “Discovery of N-{4-[5-(4-Fluorophenyl)-3-methyl-2-methylsulfanyl-3H-imidazol-4-yl]-pyridin-2-yl}-acetamide (CBS-3595), a Dual p38α MAPK/PDE-4 Inhibitor with Activity against TNFα-Related Diseases” (J Med Chem, 2017).
Activity calls are given as the source filed them. No cut-off for these calls is given here.

Assays:
[1] = tested on: Liver; assay: Drug metabolism in rat liver microsomes assessed as N-(4-(4-(4-fluorophenyl)-1-methyl-2-(methylsulfinyl)-1H-imidazol-5-yl)pyridin-2-yl)acetamide formation at 10 to 100 uM; type: ADME, microsome
Method in brief: (§1)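 Test compound incubated at 10, 30 and 100 μM with liver microsomes from rat, Cynomolgus monkey or human, and metabolites monitored.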

[2] = AUC (0 to t) in cynomolgus monkey at 20 mg/kg, po measured on day 1 and 27 post dose by LC-MS/MS analysis; type: ADME, organism-based, Macaca fascicularis; conditions: in vivo
Method in brief: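 Within a 4-week oral toxicity study, Cynomolgus monkeys received 6, 12 or 20 mg/kg daily. Blood was sampled from 0.5 to 24 h post dose on days 1 and 27. Tmax, Cmax, T1/2 and AUC0–24 came from individual profiles of parent and metabolite.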

[3] = tested on: Mus musculus; assay: Antiarthritic activity in human TNF transgenic mouse model assessed as reduction in paw swelling at 20 to 50 mg/kg/day, po for 10 weeks; type: functional, organism-based
Method in brief: (§2)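 Heterozygous human TNF transgenic mice (8 per group) were dosed orally for ten weeks with 20 or 50 mg/kg/day as a methylcellulose suspension, alongside vehicle and infliximab i.p. controls. Joint swelling and grip strength were scored weekly, and hind paws were examined histologically at the end.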

[4] = tested on: Rattus norvegicus; assay: In vivo inhibition of P38 MAPKalpha in Sprague-Dawley rat assessed as decrease in LPS-stimulated TNFalpha level in serum at 10 mg/kg, po pretreated for 1 hr followed by LPS addition measured after 2 hrs relative to control; type: functional
Method in brief: (§3)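 Sprague–Dawley rats (8/group) were dosed orally with vehicle or 1, 3 or 10 mg/kg. LPS 0.1 mg/kg i.v. was given 1 h after dosing. Blood was collected 2 h later and serum TNFα measured. Inhibition was calculated relative to the mean of vehicle-treated animals.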

[5] = tested on: Rattus norvegicus; assay: Antiarthritic activity in Lewis rat assessed as collagen oligomeric matrix protein level in serum at 50 mg/kg, po qd administered for 10 days (Rbv = 0.17 +/- 0.02 U/l); type: functional
Method in brief: (§4)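 Collagen-induced arthritis in male Lewis rats (5–6 per group). Groups received vehicle, dexamethasone 1 mg/kg, test item 50 mg/kg once daily, or 25 mg/kg twice daily for 10 days. Body weight, arthritic score and paw volume were monitored, and serum COMP was measured at the end.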

[6] = Drug uptake in LPS-stimulated female Lewis rat serum at 10 mg/kg, po pretreated for 3 hrs followed by LPS addition measured after 1.5 hrs post dose; type: ADME, organism-based; conditions: read-out: Drug uptake
Method in brief: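 Female Lewis rats, n = 8/group, dosed orally at 10 mg/kg at 1, 3 or 5 h before LPS challenge. Serum aliquots taken 1.5 h after LPS were used to measure drug concentration.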

[7] = tested on: Rattus norvegicus; assay: In vivo inhibition of P38 MAPKalpha in Sprague-Dawley rat assessed as decrease in LPS-stimulated TNFalpha level in serum at 1 mg/kg, po pretreated for 1 hr followed by LPS addition measured after 2 hrs relative to control; type: functional; method in brief: as §3
[8] = tested on: Rattus norvegicus; assay: In vivo inhibition of P38 MAPKalpha in Lewis rat assessed as decrease in LPS-stimulated TNFalpha level in serum at 10 mg/kg, po pretreated for 1 hrs followed by LPS addition measured after 1.5 hrs post dose; type: functional, organism-based
Method in brief: (§5)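 Lewis rats, n = 8/group: females dosed orally at 10 mg/kg at −1, −3 or −5 h relative to LPS challenge, plus one male group dosed at −1 h. Male and female vehicle controls were given at −1 h. Serum TNFα was measured after LPS and compared with vehicle.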

[9] = tested on: Mus musculus; assay: Antiarthritic activity in human TNF transgenic mouse model assessed as reduction in bone erosion at 20 to 50 mg/kg/day, po for 10 weeks; type: functional, organism-based; method in brief: as §2
[10] = tested on: Rattus norvegicus; assay: In vivo inhibition of P38 MAPKalpha in Lewis rat assessed as decrease in LPS-stimulated TNFalpha level in serum at 10 mg/kg, po pretreated for 1 hr followed by LPS addition measured after 1.5 hrs post dose relative to control; type: functional; method in brief: as §5
[11] = Tmax in female Sprague-Dawley rat at 30 mg/kg, po by LC-MS/MS analysis; type: ADME, organism-based; conditions: in vivo
[12] = molecular target: T1, Mitogen-activated protein kinase 14 (Homo sapiens, UniProt Q16539); assay: Inhibition of p38alpha MAPK (unknown origin) by beta-galactosidase enzyme complementation assay
T1 sequence (Q16539 whole entry): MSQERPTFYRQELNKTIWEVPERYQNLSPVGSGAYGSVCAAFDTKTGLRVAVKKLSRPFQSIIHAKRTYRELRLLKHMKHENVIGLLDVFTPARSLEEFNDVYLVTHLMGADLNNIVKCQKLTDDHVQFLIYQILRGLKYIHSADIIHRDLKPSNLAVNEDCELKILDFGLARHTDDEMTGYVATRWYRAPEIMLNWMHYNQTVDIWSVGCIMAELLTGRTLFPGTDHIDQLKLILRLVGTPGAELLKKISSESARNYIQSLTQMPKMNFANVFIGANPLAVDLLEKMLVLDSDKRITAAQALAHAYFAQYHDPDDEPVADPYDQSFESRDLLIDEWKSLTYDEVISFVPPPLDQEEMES

[13] = tested on: Rattus norvegicus; assay: Antiarthritic activity in Lewis rat assessed as change in paw volume at 25 mg/kg, po bid administered for 10 days; type: functional, organism-based; method in brief: as §4
[14] = AUC (infinity) in human at 20 mg, po administered as single dose; type: ADME, organism-based; set-up: dose 20 mg, time infinity, route oral; conditions: in vivo
Method in brief: (§6)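 Placebo-controlled, single-blind, randomized, consecutive-dosing study in healthy subjects given single oral doses, with 10 mg also given fasting and fed in a crossover. Plasma parent and active metabolite were measured predose and from 0.25 to 36 h post dose. PK parameters were derived from individual concentration–time profiles and reported as means.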

[15] = tested on: Liver; assay: Drug metabolism in human liver microsomes assessed as 4-(4-(4-fluorophenyl)-1-methyl-2-(methylsulfonyl)-1H-imidazol-5-yl)pyridin-2-amine formation at 10 to 100 uM; type: ADME, microsome; method in brief: as §1
[16] = tested on: Homo sapiens; assay: AUC (infinity) in human assessed as 4-(4-(4-fluorophenyl)-1-methyl-2-(methylsulfinyl)-1H-imidazol-5-yl)pyridin-2-amine formation at 20 mg, po administered as single dose; type: ADME, organism-based; set-up: dose 20 mg, time infinity, route oral; conditions: in vivo; method in brief: as §6
[17] = molecular target: Voltage-gated inwardly rectifying potassium channel KCNH2 (Homo sapiens, UniProt Q12809); assay: Inhibition of human ERG expressed in HEK293 cells by patch clamp method; type: cell-based
Chain of Voltage-gated inwardly rectifying potassium channel KCNH2 (Q12809 whole entry): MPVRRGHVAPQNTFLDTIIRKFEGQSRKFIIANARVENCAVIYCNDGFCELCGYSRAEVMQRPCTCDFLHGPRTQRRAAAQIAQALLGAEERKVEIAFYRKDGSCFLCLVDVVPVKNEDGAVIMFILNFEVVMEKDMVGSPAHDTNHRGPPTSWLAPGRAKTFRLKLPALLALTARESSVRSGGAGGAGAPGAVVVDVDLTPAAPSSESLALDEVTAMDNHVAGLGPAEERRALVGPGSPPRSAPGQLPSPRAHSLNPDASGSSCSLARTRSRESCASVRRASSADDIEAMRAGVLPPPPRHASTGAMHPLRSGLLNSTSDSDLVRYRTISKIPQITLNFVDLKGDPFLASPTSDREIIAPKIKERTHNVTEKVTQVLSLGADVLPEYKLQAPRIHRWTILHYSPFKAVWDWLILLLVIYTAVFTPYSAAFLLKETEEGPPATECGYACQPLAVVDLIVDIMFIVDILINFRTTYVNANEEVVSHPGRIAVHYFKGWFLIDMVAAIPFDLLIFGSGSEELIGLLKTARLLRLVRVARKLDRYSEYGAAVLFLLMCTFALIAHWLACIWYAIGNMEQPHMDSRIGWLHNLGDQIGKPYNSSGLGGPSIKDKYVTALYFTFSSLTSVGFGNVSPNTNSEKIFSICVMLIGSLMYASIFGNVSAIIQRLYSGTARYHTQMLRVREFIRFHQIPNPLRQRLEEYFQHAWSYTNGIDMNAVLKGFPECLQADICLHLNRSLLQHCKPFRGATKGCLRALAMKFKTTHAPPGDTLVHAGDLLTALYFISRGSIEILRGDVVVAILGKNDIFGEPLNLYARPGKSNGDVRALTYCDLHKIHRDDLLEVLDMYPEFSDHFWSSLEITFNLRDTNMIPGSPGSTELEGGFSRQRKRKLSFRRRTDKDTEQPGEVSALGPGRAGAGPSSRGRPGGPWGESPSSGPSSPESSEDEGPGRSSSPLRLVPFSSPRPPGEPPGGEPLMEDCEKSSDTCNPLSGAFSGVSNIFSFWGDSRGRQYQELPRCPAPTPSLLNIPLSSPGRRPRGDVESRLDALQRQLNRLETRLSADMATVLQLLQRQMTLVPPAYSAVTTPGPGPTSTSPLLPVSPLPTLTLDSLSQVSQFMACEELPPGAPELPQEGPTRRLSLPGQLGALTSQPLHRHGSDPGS

[18] = tested on: Mus musculus; assay: In vivo inhibition of P38 MAPKalpha in BALB/c mouse assessed as decrease in LPS/GalN-stimulated TNFalpha level in plasma at 30 mg/kg, po administered via gavage pretreated for 1 hr followed by LPS/GalN addition measured after 1.5 hrs relative to control; type: functional
Method in brief: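 Male BALB/c mice, n = 6/group, given 3, 10 or 30 mg/kg orally by gavage 1 h before i.p. D-GalN (500 mg/kg) plus LPS (1.5 μg/kg). Blood was taken by cardiac puncture and plasma TNFα measured against a vehicle-only control.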

[19] = molecular target: T1, Mitogen-activated protein kinase 14; assay: Inhibition of MKK6-mediated p38alpha MAPK (unknown origin) phosphorylation up to 10 uM
[20] = molecular target: Adenosine receptor A1 (Homo sapiens) (UniProt P30542); assay: Antagonist activity at adenosine A1 receptor (unknown origin) at 10 uM relative to control
Chain of Adenosine receptor A1 (Homo sapiens) (P30542 whole entry): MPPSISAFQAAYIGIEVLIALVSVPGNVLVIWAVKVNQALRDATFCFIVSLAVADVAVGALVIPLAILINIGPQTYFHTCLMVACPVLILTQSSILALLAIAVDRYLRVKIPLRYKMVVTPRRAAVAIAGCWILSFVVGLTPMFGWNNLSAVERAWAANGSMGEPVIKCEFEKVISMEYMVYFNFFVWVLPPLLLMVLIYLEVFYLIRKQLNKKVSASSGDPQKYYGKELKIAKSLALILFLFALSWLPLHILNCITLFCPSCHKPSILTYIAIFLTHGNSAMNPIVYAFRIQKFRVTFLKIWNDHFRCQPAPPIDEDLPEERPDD

[21] = organism: Homo sapiens; assay: Inhibition of PDE4 in LPS-stimulated human whole blood assessed as decrease in leukotriene B4 level in plasma
[22] = tested on: Rattus norvegicus; assay: Toxicity in Sprague-Dawley rat assessed as increase in ptyalism at 150 mg/kg, po administered via gavage for daily 28 days followed by 2 weeks off without dosing; type: organism-based; conditions: in vivo
[23] = tested on: Escherichia coli; assay: Genotoxicity in Escherichia coli in presence of S9 fraction by Ames test; type: toxicity
Method in brief: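 Bacterial reverse mutation (Ames) test in S. typhimurium and E. coli strains, run with and without S9 mix.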

[24] = Drug metabolism in cynomolgus monkey liver microsomes assessed as 4-(4-(4-fluorophenyl)-1-methyl-2-(methylsulfinyl)-1H-imidazol-5-yl)pyridin-2-amine formation at 10 to 100 uM; type: ADME, Macaca fascicularis, microsome; method in brief: as §1
[25] = tested on: Canis familiaris; assay: Tmax in Beagle dog assessed as 4-(4-(4-fluorophenyl)-1-methyl-2-(methylsulfinyl)-1H-imidazol-5-yl)pyridin-2-amine level at 40 mg/kg, po by LC-MS/MS analysis; type: ADME, organism-based, Canis lupus familiaris; conditions: in vivo
[26] = Drug level in cynomolgus monkey liver microsomes treated with CBS-3595 at 10 to 100 uM; type: ADME, Macaca fascicularis, microsome; method in brief: as §1

For CC(=O)Nc1cc(-c2c(-c3ccc(F)cc3)nc([S+](C)[O-])n2C)ccn1 (stereo unspecified), the Drug metabolism [1] was “Metabolite_Detected”, the AUC(0-t) [2] was 79.6 µM·h and the Activity [3] was “Active”. It also gave an inhibition in vivo at 10 mg/kg [4] of 96%, an Activity [5] of 0.08 U/L and a concentration at 1.5 h [6] of 0.526 µg/mL. For the same compound, the inhibition in vivo at 1 mg/kg [7] was 43%, the inhibition [8] was “Active” and the Activity [9] was “Active”. For the same compound, the inhibition in vivo at 10 mg/kg [10] was 76%, the Tmax [11] was 2 h and the IC50 [12] was 0.5 µM. The Activity [13] was “inactive”, the AUC(0-inf) [14] was 2.24 µM·h and the Drug metabolism [15] was “Metabolite_Detected”. It also gave an AUC [16] of 6.1022 µM·h, an IC50 [17] of 213 µM and an inhibition in vivo at 30 mg/kg [18] of 95%. The inhibition [19] was “inactive”, the inhibition [20] was 58% and the inhibition [21] was “Dose-dependent effect”. For the same compound, the Activity [22] was “Toxic”, the Activity [23] was “Non-Toxic” and the Drug metabolism [24] was “Metabolite_Detected”.
In the case of Cn1c([S+](C)[O-])nc(-c2ccc(F)cc2)c1-c1ccnc(N)c1 (stereo unspecified), the Tmax [25] is reported as 4 h and the Drug metabolism [26] is reported as “Metabolite_Detected”.
